# Assay results collected from several papers.
# Each line is one published result; the experiments were not run side by side.
# Target: LIM domain kinase 1 (LIMK1, Homo sapiens, UniProt P53667)
SMILES,test,setting,measurement,result
C#Cc1cc(-c2cc(Nc3nc(N[C@@H](C)c4ccc(F)cn4)ncc3Cl)n[nH]2)ccc1C=O,"enzyme activity, inhibitor",0.2 µM,inhibition,24.2%
CC(C)S(=O)(=O)c1ccc2nccc(Nc3ccc4sc(C5CCCC5)nc4c3)c2c1,"enzyme activity, inhibitor",1 µM,activity vs control,82%
C=CC(=O)N1CCC[C@@H](n2nc(-c3ccc(Oc4ccccc4)cc3)c3c(N)ncnc32)C1,"enzyme activity, inhibitor",1 µM,inhibition,76%
C[C@H]1CC[C@H](n2c3cnccc3c3cnc(Nc4ccc5c(n4)CCN(C(=O)CO)C5)nc32)CC1,"binding, competition with immobilised ligand",1 µM,remaining binding,98%
CO[C@@H]1[C@H](N(C)C(=O)c2ccccc2)C[C@H]2O[C@]1(C)n1c3ccccc3c3c4c(c5c6ccccc6n2c5c31)C(=O)NC4,"enzyme activity, inhibitor",1 µM,inhibition,12%
CN1CCN(C(=O)c2ccc(NC(=O)Nc3ccc(N(C)c4ccnc(Nc5ccc(CS(C)(=O)=O)cc5)n4)cc3)cc2)CC1,"binding, competition with immobilised ligand",1 µM,remaining binding,61%
CCCCC(=O)Nc1ccc(-c2ccc3ncn(CCC)c(=O)c3c2)cn1,"binding, competition with immobilised ligand",0.5 µM,remaining binding,96%
C1=C/COCc2cc(ccc2OCCN2CCCC2)Nc2nccc(n2)-c2cccc(c2)COC/1,binding,0.1 µM,remaining binding,82%
